According to ChEMBL document CHEMBL3779864, “Dual Alleviation of Acute and Neuropathic Pain by Fused Opioid Agonist-Neurokinin 1 Antagonist Peptidomimetics” (ACS Med Chem Lett, 2015):
The source made the active and inactive calls. The calls are words filed in the database; no cut-off is given here.

Experiments:
[1] = molecular target: Delta-type opioid receptor (Rattus norvegicus, UniProt P33533); test: Displacement of [3H]DSLET from delta opioid receptor in rat brain membrane after 2 hrs; type: cell membranes
Method in brief: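 Rat brain membranes, with [3H]DSLET as the DOR radioligand, measured as displacement binding. Values are means of 3–4 experiments.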

Substance-P receptor = Substance-P receptor (Homo sapiens, UniProt P25103); test: Displacement of [3H]SP from human NK1 receptor transfected in CHO cells by liquid scintillation counting method; type: cell-based
Method in brief: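 hNK1 receptor expressed in CHO cells, measured as [3H]SP displacement. Values are means of 3–4 experiments.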

Mu-type opioid receptor [2] = molecular target: Mu-type opioid receptor (Rattus norvegicus, UniProt P33535); test: Displacement of [3H]DAMGO from mu opioid receptor in rat brain membrane after 2 hrs; type: cell membranes
Method in brief: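 Rat brain membranes, with [3H]DAMGO as the MOR radioligand, measured as displacement binding. Values are means of 3–4 experiments.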

Mu-type opioid receptor [3] = molecular target: Mu-type opioid receptor (Cavia porcellus, UniProt P97266); test: Agonist activity at mu opioid receptor in guinea pig ileum assessed as inhibition of electrically-stimulated muscle contraction; type: tissue-based
Method in brief: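 Guinea pig ileum preparation used as the MOR-representative functional assay. Values are means of 3–4 experiments.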

[4] = molecular target: Delta-type opioid receptor (Mus musculus, UniProt P32300); test: Agonist activity at delta opioid receptor in mouse vas deferens assessed as inhibition of electrically-stimulated muscle contraction; type: tissue-based
Method in brief: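 Electrically stimulated mouse vas deferens, a DOR-representative tissue assay. Means of 3–4 experiments.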

Rattus norvegicus [5] = species: Rattus norvegicus; test: Potency index, ratio of antinociceptive activity of compound at 8 to 10 nmol, it to antinociceptive activity of morphine at 35 nmol, it in naive Wistar rat after 30 mins; type: functional
Rattus norvegicus [6] = test: Antinociceptive activity in Wistar rat model of chronic constriction injury-induced neuropathic pain assessed as reduction in hyperalgesia at 3.5 nmol dosed on day7 after tolerance development with compound12 dosed at 0.8 nmol, it QD for 6 days by cold plate test; type: functional, organism-based
Method in brief: (§1)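 Cross-tolerance design in CCI rats: intrathecal dosing once daily for 6 days from day 7 post-CCI (morphine 3.5 nmol, hybrids 0.8 or 1 nmol). On day 7 of dosing (day 14 post-CCI), morphine-tolerant rats received a single hybrid dose and hybrid-tolerant rats received morphine 3.5 nmol. Read by von Frey or cold plate and compared with pretest, day 1 and day 6.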

Rattus norvegicus [7] = species: Rattus norvegicus; test: Antinociceptive activity in Wistar rat model of chronic constriction injury-induced neuropathic pain assessed as reduction in hyperalgesia at 0.8 to 3.5 nmol after 30 mins by cold plate test; type: functional, organism-based
Method in brief: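 Rats underwent chronic constriction injury of the sciatic nerve. Seven days later, drug was given intrathecally as single injections at increasing doses. Hyperalgesia was read by cold plate test 30 min after dosing and compared with vehicle-treated CCI rats.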

Rattus norvegicus [8] = species: Rattus norvegicus; test: Antinociceptive activity in Wistar rat model of chronic constriction injury-induced neuropathic pain assessed as reduction in allodynia at 3.5 nmol, it QD for 6 consecutive days by von Frey test; type: functional, organism-based
Method in brief: (§2)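 Rats with chronic constriction injury of the sciatic nerve, dosed intrathecally once daily for 6 consecutive days starting day 7 post-CCI. Allodynia measured by von Frey, hyperalgesia by cold plate. Doses: morphine 3.5 nmol, hybrids 0.8 or 1 nmol. Compared with vehicle-treated CCI rats and with morphine-treated CCI rats.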

Rattus norvegicus [9] = species: Rattus norvegicus; test: Antinociceptive activity in Wistar rat model of chronic constriction injury-induced neuropathic pain assessed as reduction in allodynia at 0.8 to 3.5 nmol after 30 mins by von Frey test; type: functional, organism-based
Method in brief: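 Rats underwent chronic constriction injury of the sciatic nerve. Seven days later, drug was given intrathecally as single injections at increasing doses. Allodynia was read by von Frey test 30 min after dosing and compared with vehicle-treated CCI rats.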

Rattus norvegicus [10] = species: Rattus norvegicus; test: Antinociceptive activity in Wistar rat model of chronic constriction injury-induced neuropathic pain assessed as reduction in hyperalgesia at 3.5 nmol, it QD for 6 consecutive days by cols plate test; type: functional, organism-based; method in brief: as §2
Rattus norvegicus [11] = species: Rattus norvegicus; test: Antinociceptive activity in naive Wistar rat at 35 nmol, it after 2 hrs by tail flick test analysis; type: functional, organism-based
Rattus norvegicus [12] = species: Rattus norvegicus; test: Antinociceptive activity in naive Wistar rat at 8 nmol, it after 2 hrs by tail flick test analysis; type: functional, organism-based
Method in brief: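 Naïve rats got an intrathecal dose. The tail-flick response was followed over time up to 2 h after dosing.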

Rattus norvegicus [13] = species: Rattus norvegicus; test: Antinociceptive activity in Wistar rat model of chronic constriction injury-induced neuropathic pain assessed as reduction in hyperalgesia at 0.8 nmol, it QD for 6 consecutive days measured on day-4 and day-5 by cold plate test relative to morphine; type: functional, organism-based
Method in brief: (§3)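 Starting day 7 after sciatic nerve CCI, rats got 0.8 nmol i.t. once daily for 6 consecutive days. Allodynia was read by von Frey and hyperalgesia by cold plate. Comparisons were against vehicle-treated CCI rats and against rats given morphine 3.5 nmol i.t. on the same schedule.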

Rattus norvegicus [14] = species: Rattus norvegicus; test: Antinociceptive activity in Wistar rat model of chronic constriction injury-induced neuropathic pain assessed as reduction in allodynia at 0.8 nmol, it QD for 6 consecutive days by von Frey test; type: functional, organism-based; method in brief: as §3
Rattus norvegicus [15] = test: Potency index, ratio of antiallodynic effect of compound to antiallodynic effect of morphine in it dosed naive Wistar rat at 0.8 to 3.5 nmol after 30 mins by cold plate test; type: functional
Rattus norvegicus [16] = test: Antinociceptive activity in Wistar rat model of chronic constriction injury-induced neuropathic pain assessed as reduction in allodynia at 0.8 nmol dosed on day7 after tolerance development with morphine dosed at 3.5 nmol, it QD for 6 days by von Frey test; type: functional, organism-based
Method in brief: (§4)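 Rats with sciatic nerve CCI got morphine 3.5 nmol i.t. once daily for 6 days, starting day 7 after CCI. On day 7 of repeated dosing (day 14 after CCI) they received a single i.t. dose of 0.8 nmol. Allodynia was read by von Frey and hyperalgesia by cold plate. Each was compared with pretest, with day 6 and with day 1 of dosing.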

Rattus norvegicus [17] = species: Rattus norvegicus; test: Antinociceptive activity in Wistar rat model of chronic constriction injury-induced neuropathic pain assessed as reduction in hyperalgesia at 0.8 nmol, it QD for 6 consecutive days by cols plate test; type: functional, organism-based; method in brief: as §3
Rattus norvegicus [18] = test: Antinociceptive activity in Wistar rat model of chronic constriction injury-induced neuropathic pain assessed as reduction in hyperalgesia at 0.8 nmol dosed on day7 after tolerance development with morphine dosed at 3.5 nmol, it QD for 6 days by cold plate test; type: functional, organism-based; method in brief: as §4
Rattus norvegicus [19] = test: Antinociceptive activity in Wistar rat model of chronic constriction injury-induced neuropathic pain assessed as reduction in hyperalgesia at 3.5 nmol dosed on day7 after tolerance development with compound13 dosed at 1 nmol, it QD for 6 days by cold plate test; type: functional, organism-based; method in brief: as §1
Rattus norvegicus [20] = test: Antinociceptive activity in it dosed naive Wistar rat after 30 mins by tail flick test analysis; type: functional, organism-based
Method in brief: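 Naïve rats were dosed intrathecally at several doses. Tail-flick latency was read 30 min after dosing and compared with vehicle-treated naïve rats.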

Rattus norvegicus [21] = test: Antinociceptive activity in Wistar rat model of chronic constriction injury-induced neuropathic pain assessed as reduction in allodynia at 1 nmol dosed on day7 after tolerance development with morphine dosed at 3.5 nmol, it QD for 6 days by von Frey test; type: functional, organism-based; method in brief: as §1
Rattus norvegicus [22] = species: Rattus norvegicus; test: Antinociceptive activity in Wistar rat model of chronic constriction injury-induced neuropathic pain assessed as reduction in hyperalgesia at 1 nmol, it QD for 6 consecutive days measured on day-4 and day-5 by cold plate test relative to morphine; type: functional, organism-based; method in brief: as §2
Rattus norvegicus [23] = species: Rattus norvegicus; test: Antinociceptive activity in Wistar rat model of chronic constriction injury-induced neuropathic pain assessed as reduction in hyperalgesia at 1 nmol, it QD for 6 consecutive days by cols plate test; type: functional, organism-based; method in brief: as §2
Rattus norvegicus [24] = test: Antinociceptive activity in Wistar rat model of chronic constriction injury-induced neuropathic pain assessed as reduction in hyperalgesia at 1 nmol dosed on day7 after tolerance development with morphine dosed at 3.5 nmol, it QD for 6 days by cold plate test; type: functional, organism-based; method in brief: as §1
Rattus norvegicus [25] = species: Rattus norvegicus; test: Antinociceptive activity in naive Wistar rat at 10 nmol, it after 30 mins by tail flick test analysis; type: functional, organism-based
Method in brief: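 Naïve rats dosed intrathecally, compared with vehicle-treated naïve rats. Tail-flick latency read 30 min after administration.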

Rattus norvegicus [26] = species: Rattus norvegicus; test: Antinociceptive activity in Wistar rat model of chronic constriction injury-induced neuropathic pain assessed as reduction in allodynia at 1 nmol, it QD for 6 consecutive days by von Frey test; type: functional, organism-based; method in brief: as §2

Sequence of Delta-type opioid receptor (Mus musculus, UniProt P32300) (P32300 whole entry): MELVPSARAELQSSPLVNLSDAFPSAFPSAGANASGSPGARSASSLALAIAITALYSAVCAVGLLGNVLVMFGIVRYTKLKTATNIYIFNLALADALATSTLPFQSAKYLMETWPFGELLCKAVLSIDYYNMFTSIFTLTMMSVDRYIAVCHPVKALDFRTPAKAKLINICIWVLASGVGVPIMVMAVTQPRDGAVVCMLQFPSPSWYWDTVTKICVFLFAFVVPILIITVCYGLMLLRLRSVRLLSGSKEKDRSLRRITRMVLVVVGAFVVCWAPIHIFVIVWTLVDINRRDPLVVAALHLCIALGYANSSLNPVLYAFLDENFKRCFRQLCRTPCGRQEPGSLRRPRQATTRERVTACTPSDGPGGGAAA
Sequence of Substance-P receptor (P25103 whole entry): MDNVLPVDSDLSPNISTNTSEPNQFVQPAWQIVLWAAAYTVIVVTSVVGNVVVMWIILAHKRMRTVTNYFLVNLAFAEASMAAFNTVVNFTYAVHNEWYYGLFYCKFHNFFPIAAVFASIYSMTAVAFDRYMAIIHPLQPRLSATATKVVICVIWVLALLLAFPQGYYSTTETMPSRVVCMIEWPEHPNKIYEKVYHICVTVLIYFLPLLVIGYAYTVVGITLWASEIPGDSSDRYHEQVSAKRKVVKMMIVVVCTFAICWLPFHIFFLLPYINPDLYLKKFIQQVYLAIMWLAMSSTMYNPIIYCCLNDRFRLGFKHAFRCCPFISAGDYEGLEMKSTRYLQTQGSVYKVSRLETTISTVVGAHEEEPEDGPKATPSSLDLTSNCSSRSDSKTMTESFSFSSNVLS
Sequence of Mu-type opioid receptor (Rattus norvegicus, UniProt P33535) (P33535 whole entry): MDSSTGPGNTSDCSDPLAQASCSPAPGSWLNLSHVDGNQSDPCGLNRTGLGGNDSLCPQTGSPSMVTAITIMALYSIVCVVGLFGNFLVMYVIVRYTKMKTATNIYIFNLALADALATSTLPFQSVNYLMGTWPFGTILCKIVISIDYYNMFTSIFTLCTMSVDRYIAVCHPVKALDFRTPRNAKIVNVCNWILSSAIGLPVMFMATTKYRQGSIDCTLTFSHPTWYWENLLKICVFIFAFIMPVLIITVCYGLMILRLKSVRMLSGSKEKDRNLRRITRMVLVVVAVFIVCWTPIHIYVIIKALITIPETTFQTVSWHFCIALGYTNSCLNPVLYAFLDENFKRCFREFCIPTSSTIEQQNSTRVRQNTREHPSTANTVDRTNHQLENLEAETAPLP
Sequence of Delta-type opioid receptor (Rattus norvegicus, UniProt P33533) (P33533 whole entry): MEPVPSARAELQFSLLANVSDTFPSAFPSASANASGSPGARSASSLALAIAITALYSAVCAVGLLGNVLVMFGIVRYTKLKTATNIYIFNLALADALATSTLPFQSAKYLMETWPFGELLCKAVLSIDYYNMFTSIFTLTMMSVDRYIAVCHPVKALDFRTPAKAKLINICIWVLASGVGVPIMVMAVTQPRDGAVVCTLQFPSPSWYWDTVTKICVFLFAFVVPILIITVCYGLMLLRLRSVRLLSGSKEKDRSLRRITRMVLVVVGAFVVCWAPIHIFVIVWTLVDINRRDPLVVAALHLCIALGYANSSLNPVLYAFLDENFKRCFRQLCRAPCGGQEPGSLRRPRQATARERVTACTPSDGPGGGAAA
Sequence of Mu-type opioid receptor (Cavia porcellus, UniProt P97266) (P97266 whole entry): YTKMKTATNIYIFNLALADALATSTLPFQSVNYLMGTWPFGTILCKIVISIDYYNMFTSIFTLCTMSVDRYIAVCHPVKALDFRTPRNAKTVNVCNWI

Structure (SMILES)	Ki [1] [µM]	Ki (Substance-P receptor) [µM]	Ki (Mu-type opioid receptor [2]) [µM]	IC50 (Mu-type opioid receptor [3]) [µM]	IC50 [4] [µM]	Ratio (Rattus norvegicus [5])	Activity (Rattus norvegicus [7])	Activity (Rattus norvegicus [8])	Activity (Rattus norvegicus [9])	other results
Cc1cc(O)cc(C)c1C[C@H](N)C(=O)N[C@H](CCCNC(=N)N)C(=O)N[C@@H](Cc1ccccc1)C(=O)N[C@@H](CCCCN)C(=O)N(C)[C@@H]1CCN(C(=O)c2cc(C(F)(F)F)cc(C(F)(F)F)c2)C[C@@H]1c1ccccc1	> 1	0.0011	0.054	0.0702	0.814					
Cc1cc(O)cc(C)c1C[C@H](N)C(=O)N[C@H](CCCNC(=N)N)C(=O)N[C@H]1Cc2ccccc2CN(CCC(=O)N2CC[C@@H](C(=O)N(C)Cc3cc(C(F)(F)F)cc(C(F)(F)F)c3)[C@H](c3ccccc3)C2)C1=O	0.00707	0.0019	0.00307	0.0301	0.0103					
Cc1cc(O)cc(C)c1C[C@H](N)C(=O)N[C@H](CCCNC(=N)N)C(=O)N[C@@H](Cc1ccccc1)C(=O)N[C@@H](CCCCN)CC(N)=O	0.29		0.000187	0.0059	0.0077					
CN1CC[C@]23c4c5ccc(O)c4O[C@H]2[C@@H](O)C=C[C@H]3[C@H]1C5 [MORPHINE]						3.5	Active	inactive	Active	Activity (Rattus norvegicus [6]): Active; Activity (Rattus norvegicus [10]): Active; Activity (Rattus norvegicus [11]): Active
Cc1cc(O)cc(C)c1C[C@H](N)C(=O)N[C@H](CCCNC(=N)N)C(=O)N[C@@H](Cc1ccccc1)C(=O)N[C@@H](CCCCN)C(=O)N1CCN([C@@H]2CCN(C(=O)c3cc(C(F)(F)F)cc(C(F)(F)F)c3)C[C@@H]2c2ccccc2)CC1	0.533	0.00099	0.00991	0.137	0.384					
Cc1cc(O)cc(C)c1C[C@H](N)C(=O)N[C@H](CCCNC(=N)N)C(=O)N[C@@H](Cc1ccccc1)C(=O)N[C@@H](CCCCN)C(=O)N1CC[C@@H](C(=O)N(C)Cc2cc(C(F)(F)F)cc(C(F)(F)F)c2)[C@H](c2ccccc2)C1	0.339	0.0012	0.0398	0.658	0.349					
Cc1cc(O)cc(C)c1C[C@H](N)C(=O)N[C@H](CCCNC(=N)N)C(=O)N[C@H]1Cc2ccccc2CN(CCC(=O)N2CCN([C@@H]3CCN(C(=O)c4cc(C(F)(F)F)cc(C(F)(F)F)c4)C[C@@H]3c3ccccc3)CC2)C1=O	0.0106	0.0014	0.00118	0.0203	0.0141	3.5	Active	inactive	Active	Activity (Rattus norvegicus [12]): Active; Activity (Rattus norvegicus [13]): Active; Activity (Rattus norvegicus [14]): inactive; Ratio (Rattus norvegicus [15]): 3.5; Activity (Rattus norvegicus [16]): Active; Activity (Rattus norvegicus [17]): Active; Activity (Rattus norvegicus [18]): Active; Activity (Rattus norvegicus [19]): Active
CN[C@@H]1CCN(C(=O)c2cc(C(F)(F)F)cc(C(F)(F)F)c2)C[C@@H]1c1ccccc1							Active	inactive	Active	Activity (Rattus norvegicus [20]): inactive
Cc1cc(O)cc(C)c1C[C@H](N)C(=O)N[C@H](CCCNC(=N)N)C(=O)N[C@@H](Cc1ccccc1)C(=O)N[C@@H](CCCCN)CC(=O)N1CC[C@@H](C(=O)N(C)Cc2cc(C(F)(F)F)cc(C(F)(F)F)c2)[C@H](c2ccccc2)C1	> 1	0.0022	0.0202	0.538	1.66					
Cc1cc(O)cc(C)c1C[C@H](N)C(=O)N[C@H](CCCNC(=N)N)C(=O)N[C@H]1Cc2ccccc2CN(CCC(=O)N(C)[C@@H]2CCN(C(=O)c3cc(C(F)(F)F)cc(C(F)(F)F)c3)C[C@@H]2c2ccccc2)C1=O	0.0112	0.0014	0.00182	0.013	0.0126	3.5	Active	inactive	Active	Activity (Rattus norvegicus [21]): Active; Activity (Rattus norvegicus [22]): Active; Ratio (Rattus norvegicus [15]): 3.5; Activity (Rattus norvegicus [23]): inactive; Activity (Rattus norvegicus [24]): Active; Activity (Rattus norvegicus [25]): Active; Activity (Rattus norvegicus [26]): inactive; Activity (Rattus norvegicus [19]): Active
